We go through 1 compound from ChEMBL document CHEMBL3351861, “New synthetic sulfone derivatives inhibit growth, adhesion and the leucine arylamidase APE2 gene expression of Candida albicans in vitro” (2015).

Experiment [1] has as its system Candida albicans. In words: Reduction in APE2 gene expression in compound pre-treated Candida albicans SC5314 grown under YEPD medium at 16 ug/ml pre-treated for 2 hrs measured after 18 hrs by RT-PCR method. Format: functional. A digest of the protocol:
(§1)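 YEPD-grown yeast (18 h, 30°C) washed and held at 10^4 cfu/ml in YEPD with 16 µg/ml sulfone for 2 h. Cells were then washed and regrown 18 h at 30°C in YEPD. Total RNA was reverse-transcribed and SYBR Green qPCR run (250 nM primers, 60 ng cDNA, 45 cycles). APE2 was normalized to ACT1 by 2^-ΔΔCt with strain 90028 as calibrator. Done in triplicate on three occasions.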

The subject of experiment [2] is Candida albicans. The experiment is described as follows: Reduction in APE2 gene expression in compound pre-treated Candida albicans CAI4 expressing delta-efg1 gene grown on human Caco2 cells monolayer at 16 ug/ml pre-treated for 2 hrs measured after 18 hrs by RT-PCR method. Format: functional, Caco-2. In a few lines:
(§2)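 Caco-2 was seeded at 1.2×10^5 cells/ml in EMEM (10% FCS, 1 mM pyruvate, no antibiotics) for 18 h at 37°C, 5% CO2. Yeast (10^4 cfu/ml) was pre-incubated 2 h in RPMI with 16 µg/ml sulfone, washed, resuspended in RPMI and inoculated onto the monolayer at 37°C. APE2 mRNA was measured by SYBR qPCR against ACT1 (2^-ΔΔCt, 90028 calibrator), in triplicate.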

Experiment [3] concerns Candida albicans. The experiment is described as follows: Reduction in APE2 gene expression in compound pre-treated Candida albicans CAI4 expressing delta-cph1/delta-efg1 (EFG1) gene grown under YEPD medium at 16 ug/ml pre-treated for 2 hrs measured after 18 hrs by RT-PCR method. The experiment is classed as functional. A digest of the protocol:
(§3)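 Blastoconidia from YEPD (10^4 cfu/ml) are washed and exposed 2 h to 16 µg/ml sulfone in YEPD. They are then washed and regrown 18 h at 30°C in YEPD before RNA extraction. Real-time RT-PCR uses SYBR Green with 250 nM primers and 60 ng cDNA: 95°C 15 min, then 45 cycles of 94°C 15 s and 60°C 1 min, plus a dissociation curve. APE2 is normalized to ACT1 by 2^-ΔΔCt with strain 90028 as calibrator; three experiments.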

Experiment [4] deals with Candida albicans. The experiment is described as follows: Reduction in APE2 gene expression in compound pre-treated Candida albicans CAI4 expressing delta-cph1/delta-efg1 (EFG1) gene grown on human Caco2 cells monolayer at 16 ug/ml pre-treated for 2 hrs measured after 6 hrs by RT-PCR method. The experiment is classed as functional, Caco-2. A digest of the protocol:
(§4)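 Blastoconidia are pre-incubated 2 h with 16 µg/ml sulfone in RPMI. They are then washed, resuspended in RPMI and placed on Caco-2 monolayers at 37°C, with RNA taken at 6 or 18 h. Real-time RT-PCR uses SYBR Green with 250 nM primers and 60 ng cDNA: 95°C 15 min, then 45 cycles of 94°C 15 s and 60°C 1 min, plus a melt curve. APE2 is normalized to ACT1 by 2^-ΔΔCt with 90028 as calibrator; three experiments.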

For experiment [5], the system named is Candida albicans. In words: Reduction in APE2 gene expression in compound pre-treated Candida albicans 90028 grown under YEPD medium at 16 ug/ml pre-treated for 2 hrs measured after 18 hrs by RT-PCR method. The experiment is classed as functional. A digest of the protocol:
as §3

In experiment [6] the test system is Candida albicans. In words: Reduction in APE2 gene expression in compound pre-treated Candida albicans CAI4 expressing delta-cph1 (CPH1) gene grown under YEPD medium at 16 ug/ml pre-treated for 2 hrs measured after 18 hrs by RT-PCR method. Format: functional. A digest of the protocol: as §3
The subject of experiment [7] is Candida albicans. In words: Reduction in APE2 gene expression in compound pre-treated Candida albicans CAI4 expressing delta-efg1 (EFG1) gene grown on human Caco2 cells monolayer at 16 ug/ml pre-treated for 2 hrs measured after 6 hrs by RT-PCR method. The experiment is classed as functional, Caco-2. In a few lines: as §2
Experiment [8] deals with Candida albicans. In words: Reduction in APE2 gene expression in compound pre-treated Candida albicans CAI4 expressing delta-efg1 (EFG1) gene grown on human Caco2 cells monolayer at 16 ug/ml pre-treated for 2 hrs measured after 18 hrs by RT-PCR method. Format: functional, Caco-2. In a few lines:
as §2

For experiment [9], the system named is Candida albicans. The experiment is described as follows: Increase in APE2 gene expression in compound pre-treated Candida albicans CAI4 expressing delta-cph1/delta-efg1 gene grown on human Caco2 cells monolayer at 16 ug/ml pre-treated for 2 hrs measured after 18 hrs by RT-PCR method. Format: functional, Caco-2. In a few lines: as §4
The test system of experiment [10] is Candida albicans. The experiment is described as follows: Reduction in APE2 gene expression in compound pre-treated Candida albicans CAI4 expressing delta-cph1/delta-efg1 gene grown on human Caco2 cells monolayer at 16 ug/ml pre-treated for 2 hrs measured after 6 hrs by RT-PCR method. The experiment is classed as functional, Caco-2. A digest of the protocol: as §4

Experiment [11] concerns Candida albicans. The experiment is described as follows: Reduction in APE2 gene expression in compound pre-treated Candida albicans SC5314 grown on human Caco2 cells monolayer at 16 ug/ml pre-treated for 2 hrs measured after 6 hrs by RT-PCR method. Format: functional, Caco-2. A digest of the protocol: as §2
Experiment [12] deals with Candida albicans. The experiment is described as follows: Reduction in APE2 gene expression in compound pre-treated Candida albicans CAI4 expressing delta-cph1 (CPH1) gene grown on human Caco2 cells monolayer at 16 ug/ml pre-treated for 2 hrs measured after 18 hrs by RT-PCR method. Format: functional, Caco-2. In a few lines:
as §4

Experiment [13] deals with Candida albicans. The experiment is described as follows: Reduction in APE2 gene expression in compound pre-treated Candida albicans CAI4 expressing delta-efg1 (EFG1) gene grown under YEPD medium at 16 ug/ml pre-treated for 2 hrs measured after 18 hrs by RT-PCR method. The experiment is classed as functional. In a few lines:
as §1

Experiment [14] relates to Candida albicans. The experiment is described as follows: Inhibition of cell adhesion of compound pre-treated Candida albicans CAI4 expressing delta-efg1 (EFG1) gene to human Caco2 cells assessed as cell adhesion level at 4 ug/ml pre-incubated for 18 hrs by colony counting method (reference value: 2.6 +/- 2.33%). The experiment is classed as functional, Caco-2. Details: scale not given: the % may be the effect or the level left.

The subject of experiment [15] is Candida albicans. In words: Reduction in APE2 gene expression in compound pre-treated Candida albicans CAI4 expressing delta-cph1 gene grown on human Caco2 cells monolayer at 16 ug/ml pre-treated for 2 hrs measured after 6 hrs by RT-PCR method. The experiment is classed as functional, Caco-2. In a few lines: as §4
For experiment [16], the system named is Candida albicans. The experiment is described as follows: Inhibition of cell adhesion of compound pre-treated Candida albicans 90028 to human Caco2 cells assessed as cell adhesion level at 4 ug/ml pre-incubated for 18 hrs by colony counting method (reference value: 1.58 +/- 0.67%). The experiment is classed as functional, Caco-2. Details: scale not given: the % may be the effect or the level left.

The subject of experiment [17] is Candida albicans. The experiment is described as follows: Reduction in APE2 gene expression in compound pre-treated Candida albicans SC5314 grown on human Caco2 cells monolayer at 16 ug/ml pre-treated for 2 hrs measured after 18 hrs by RT-PCR method. Format: functional, Caco-2. In a few lines: as §2
The test system of experiment [18] is Candida albicans. In words: Reduction in APE2 gene expression in compound pre-treated Candida albicans CAI4 expressing delta-cph1 (CPH1) gene grown on human Caco2 cells monolayer at 16 ug/ml pre-treated for 2 hrs measured after 6 hrs by RT-PCR method. Format: functional, Caco-2. A digest of the protocol: as §4
For experiment [19], the system named is Candida albicans. In words: Reduction in APE2 gene expression in compound pre-treated Candida albicans CAI4 expressing delta-cph1 gene grown on human Caco2 cells monolayer at 16 ug/ml pre-treated for 2 hrs measured after 18 hrs by RT-PCR method. The experiment is classed as functional, Caco-2. In a few lines: as §4
Experiment [20] relates to Candida albicans. The experiment is described as follows: Reduction in APE2 gene expression in compound pre-treated Candida albicans CAI4 expressing delta-cph1/delta-efg1 gene grown under YEPD medium at 16 ug/ml pre-treated for 2 hrs measured after 18 hrs by RT-PCR method. Format: functional. A digest of the protocol: as §3
The test system of experiment [21] is Candida albicans. The experiment is described as follows: Inhibition of hyphae formation in Candida albicans 90028 assessed as appearance of spherical blastoconidia with polarly located budding without filament formation at 16 ug/ml incubated for 18 hrs by phase contrast microscopy.

Active and inactive are the calls of the source. No cut-off for these calls is given here.

In the case of `NNc1ccc(S(=O)(=O)C(Cl)(Br)Br)cc1[N+](=O)[O-]`, the ΔCt in experiment [1] was 2.84; in [3], 3.3; in [5] it was 2.82; in [6], 4.71; in [11] it was 6.39; in experiment [13], 3.44. Moreover, the ΔCt came out at 3.83 in experiment [17] and 4.05 in experiment [20]. Besides, the “fold change (FC)” value was determined as 9.07 in experiment [2]; 9.42 in experiment [4]; 10.7 in experiment [7]; 8.72 in experiment [8]; 1.38 in experiment [9]; 10.26 in [10]. In addition, the “fold change (FC)” value in experiment [12] is 9.29; in experiment [15], 10.83; in experiment [18] it was 10.25; in experiment [19], 4.05. In addition, the Activity in experiment [14] and in experiment [16] was 0.91% each time. Further, the result in experiment [21] was Active.
